PMC6408977 (Journal of controlled release : official journal of the …, 2019)
Each block holds one molecule with its values, some of them ahead of it. Non-standard residues stand in square brackets, D forms with d. Residues, ends and D or L forms follow the SMILES beside them. Tyr(3-I) = N[C@@H](Cc1ccc(O)c(I)c1)C(=O)O

Assays:
[1] = molecular target: albumin; details: read-out: Albumin dissociation constant; cited from earlier work
[2] = molecular target: human serum albumin (Homo sapiens) (UniProt P02768); details: cited from earlier work
[3] = Tissue biodistribution measurements; set-up: species or system Balb/c mice; details: mouse, in vivo, iv
Procedure, shortened: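 Female Balb/c mice, 8–12 weeks old, from an in-house colony (n = 3). Tissue radioactivity was measured at 1 h and 4 h post-injection, alongside whole-body SPECT/CT imaging at the same times.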

Molecule: CC1(C)S[C@@H]2[C@H](NC(=O)Cc3ccccc3)C(=O)N2[C@H]1C(=O)O [penicillin G]
- Kd [1]: 833 µM

Molecule: insulin detemir (from UniProt P01308)
- Kd [2]: 4.16 µM

- tissue uptake at 1 h [3]: 18 %ID/g
- tissue uptake at 4 h [3]: 10 %ID/g
Molecule: CC(C)C[C@H](NC(=O)CNC(=O)[C@H](C)NC(=O)[C@H](Cc1ccc(O)c(I)c1)NC(=O)CN)C(=O)N[C@@H](C)C(=O)NCC(=O)N[C@@H](CC(C)C)C(=O)N[C@@H](CC(C)C)C(=O)NCC(=O)N[C@@H](CC(C)C)C(=O)N[C@@H](CCC(=O)O)C(=O)NCC(=O)N[C@@H](CC(C)C)C(=O)N[C@@H](CC(C)C)C(=O)NCC(=O)N[C@@H](CC(C)C)C(=O)N1CCC[C@H]1C(=O)N[C@@H](CC(C)C)C(=O)NCC(=O)N[C@@H](CC(C)C)C(=O)N[C@@H](CC(C)C)C(=O)N[C@@H](CCC(=O)O)C(=O)NCC(=O)N[C@@H](CC(C)C)C(=O)N[C@@H](Cc1c[nH]c2ccccc12)C(=O)N[C@@H](CC(C)C)C(=O)NCC(=O)N[C@@H](CC(C)C)C(=O)N[C@@H](CCC(=O)O)C(=O)N[C@@H](CC(C)C)C(=O)N[C@@H](CCC(=O)O)C(=O)NCC(=O)N[C@@H](CC(N)=O)C(=O)O [^125I-ATRAM] (H-G[Tyr(3-I)]AGLAGLLGLEGLLGLPLGLLEGLWLGLELEGN-OH; N-terminus and C-terminus assumed)
